Here are results for 20 compounds from ChEMBL document CHEMBL2321720, “Development of triarylsulfonamides as novel anti-inflammatory agents” (Bioorg Med Chem Lett, 2013).

Structures are written as SMILES. Values after ≈ are worked out from the molar mass of the structure shown.

For orientation: Papp A→B means how fast a substance crosses the layer from the apical side. A word on the Papp B→A: it is how fast a substance crosses the layer from the basolateral side. As usually defined, the Cmax is the highest concentration seen after dosing. The Tmax is the time at which the peak concentration occurs. As usually defined, the AUC is the area under the concentration-time curve, a measure of exposure. The term bioavailability denotes the share of a dose that reaches the circulation, judged against a reference dose that is usually intravenous. A high value points to good availability.

One data set can be described thus: Thermodynamic aqueous solubility of the compound in fasted state simulated intestinal fluid after 24 hrs by HPLC analysis. Format: physicochemical. The following applies: read-out: Therm_solubility. The method, boiled down:
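Solubility in FaSSIF. The sample was filtered and concentration measured by HPLC/UV.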
Take `O=S(=O)(Nc1cccc(CO)c1)c1ccc(-c2ccc(F)cc2)cc1Cl`: the solubility thermodynamic at 24 h is 25 µg/mL (≈ 63.8 µM).

Regarding `Cc1c(CO)cccc1NS(=O)(=O)c1ccc(-c2ccc(F)cc2)cc1`, the solubility thermodynamic at 24 h is 24 µg/mL (≈ 64.6 µM).

Regarding `Cc1c(CO)cccc1NS(=O)(=O)c1ccc(-c2ccc(F)cc2F)cc1`, the solubility thermodynamic at 24 h was 43 µg/mL (≈ 110 µM).

Turning to `Cc1c(CO)cccc1NS(=O)(=O)c1ccc(-c2ccc(Br)cc2)cc1`, the solubility thermodynamic at 24 h was 12 µg/mL (≈ 27.8 µM).

On to `Cc1ccc(CO)cc1NS(=O)(=O)c1ccc(-c2ccc(Br)cc2)cc1`, for which the solubility thermodynamic at 24 h was 47 µg/mL (≈ 109 µM).

As for `O=S(=O)(Nc1cccc(CO)c1Cl)c1ccc(-c2ccc(Br)cc2)cc1`, the solubility thermodynamic at 24 h was 14 µg/mL (≈ 30.9 µM).

As for `O=S(=O)(Nc1cc(CO)ccc1Cl)c1ccc(-c2ccc(Br)cc2)cc1`, the solubility thermodynamic at 24 h is 11 µg/mL (≈ 24.3 µM).

For the compound `O=S(=O)(Nc1ccc(O)c(CO)c1)c1ccc(-c2ccc(Br)cc2)cc1`, the solubility thermodynamic at 24 h is 4 µg/mL (≈ 9.21 µM).

In the case of `O=S(=O)(Nc1cc(CO)ccc1O)c1ccc(-c2ccc(Br)cc2)cc1`, the solubility thermodynamic at 24 h was 12 µg/mL (≈ 27.6 µM).

Take `O=S(=O)(Nc1cc(CO)ccc1O)c1ccc(-c2ccc(F)cc2F)cc1`: the solubility thermodynamic at 24 h is 12 µg/mL (≈ 30.7 µM).

`O=S(=O)(Nc1cccc(CO)c1O)c1ccc(-c2ccc(Br)cc2)cc1`: the solubility thermodynamic at 24 h is 19 µg/mL (≈ 43.7 µM).

As to `O=S(=O)(Nc1ccc(CO)c(CO)c1)c1ccc(-c2ccc(F)cc2F)cc1`, the solubility thermodynamic at 24 h is 32 µg/mL (≈ 78.9 µM).

On to `O=S(=O)(Nc1ccc(-c2ccc(Cl)cc2Cl)cc1)c1cccc(CO)c1`, for which the solubility thermodynamic at 24 h is 40 µg/mL (≈ 98 µM).

For `O=S(=O)(Nc1cccc(CO)c1)c1ccc(-c2ccccc2)cc1`, the solubility thermodynamic at 24 h is 11 µg/mL (≈ 32.4 µM).

For `O=S(=O)(Nc1cccc(CO)c1)c1ccc(-c2ccc(Br)cc2)cc1`, the solubility thermodynamic at 24 h is 22 µg/mL (≈ 52.6 µM).

For `Cc1ccc(-c2ccc(S(=O)(=O)Nc3cccc(CO)c3)cc2)cc1`, the solubility thermodynamic at 24 h is 21 µg/mL (≈ 59.4 µM).

Take `O=S(=O)(Nc1cccc(CO)c1)c1ccc(-c2ccccc2F)cc1`: the solubility thermodynamic at 24 h is 57 µg/mL (≈ 159 µM).

In the case of `O=S(=O)(Nc1cccc(CO)c1)c1ccc(-c2ccc(F)cc2F)cc1`, the solubility thermodynamic at 24 h is 50 µg/mL (≈ 133 µM).

Take `O=S(=O)(Nc1cccc(CO)c1)c1ccc(-c2ccc(Cl)cc2Cl)cc1`: the solubility thermodynamic at 24 h is 40 µg/mL (≈ 98 µM).

On to `O=S(=O)(Nc1cccc(CO)c1)c1ccc(-c2ccc(Cl)cc2F)cc1`, for which the solubility thermodynamic at 24 h was 73 µg/mL (≈ 186 µM).

A short description of a further data set: Apparent permeability from apical to basolateral side of human Caco2 cells. Format: ADME, cell-based. The following applies: Caco-2.
Turning to `O=S(=O)(Nc1cccc(CO)c1)c1ccc(-c2ccc(Cl)cc2Cl)cc1`, the Papp A→B came to 1.5 ×10⁻⁶ cm/s.

A further data set in a line: Apparent permeability from basolateral to apical side of human Caco2 cells. The following applies: Caco-2. Format: ADME, cell-based.
Turning to `O=S(=O)(Nc1cccc(CO)c1)c1ccc(-c2ccc(Cl)cc2Cl)cc1`, the Papp B→A was 5.5 ×10⁻⁶ cm/s.

A short description of a further data set: Cmax in rat at […], po. Format: ADME, organism-based. The arrangement: dose 2.5 mg/kg, route oral. The following applies: in vivo.
For `O=S(=O)(Nc1cccc(CO)c1)c1ccc(-c2ccc(Cl)cc2Cl)cc1`, the Cmax was found to be 30 ng/mL.

Another data set in a line: Tmax in rat at […], po. The format is ADME, organism-based. The following applies: in vivo. The arrangement: dose 2.5 mg/kg, route oral.
Regarding `O=S(=O)(Nc1cccc(CO)c1)c1ccc(-c2ccc(Cl)cc2Cl)cc1`, the Tmax is 50 min.

A further data set in a line: AUC in rat at […], po. The format is ADME, organism-based. The arrangement: dose 2.5 mg/kg, route oral. The settings on record: plasma.
For `O=S(=O)(Nc1cccc(CO)c1)c1ccc(-c2ccc(Cl)cc2Cl)cc1`, the AUC was found to be 110 ng·h/mL.

Another data set is described as follows: Oral bioavailability in rat at […]. The settings on record: in vivo. The format is ADME, organism-based.
`O=S(=O)(Nc1cccc(CO)c1)c1ccc(-c2ccc(Cl)cc2Cl)cc1` returned a bioavailability of 8%.
